Measurements gathered from unrelated publications.
Protocols differ between the studies behind these lines.
PIM3: Serine/threonine-protein kinase pim-3 (PIM3, Homo sapiens, UniProt Q86V86)

SMILES	target	read-out	action	method	tested at	endpoint	value
Cc1nn(C)cc1-c1nc2c(N3CCN(Cc4ccc(Cl)cc4)CC3)c(Cl)cnc2[nH]1	PIM3	binding	–	competition with immobilised ligand	1 µM	remaining binding	100%
CCOC(=O)c1ccc(OC(=O)CCCCCNC(=N)N)cc1	Ubiquitin carboxyl-terminal hydrolase isozyme L3 (UCHL3, Homo sapiens, UniProt P15374)	enzyme activity	inhibitor	–	10 µM	inhibition	4%
C=CC(=O)N1CCC[C@@H](n2nc(-c3ccc(Oc4ccccc4)cc3)c3c(N)ncnc32)C1	Dual specificity tyrosine-phosphorylation-regulated kinase 1B (DYRK1B, Homo sapiens, UniProt Q9Y463)	cell-free assay	–	–	1 µM	remaining signal	136%
N#Cc1ccc(NCCNCC(=O)N2N=CCC2C#N)nc1 (centres unmarked)	Dipeptidyl peptidase 2 (Homo sapiens, UniProt Q9UHL4)	enzyme activity	inhibitor	–	10 µM	inhibition	30%
COc1ncccc1-c1cnn2ccc(N3CCN(C(=O)OC(C)C)CC3)nc12	Dual specificity testis-specific protein kinase 1 (TESK1, Homo sapiens, UniProt Q15569)	binding	–	competition with immobilised ligand	1 µM	remaining binding	93%
Nc1ncc(-c2nc(N3CCOCC3)nc(N3CCOCC3)n2)c(C(F)F)n1	PIM3	binding	–	competition with immobilised ligand	10 µM	remaining binding	89%
CCN(CC)CCCC[C@H](NC(=O)[C@H](CC(C)C)NC(=O)[C@H](C)NC(=O)[C@H](Cc1ccccc1)NC(=O)c1ccc(C(C)(C)C)cc1)C(=O)N[C@@H](CO)C(=O)OC	Bromodomain testis-specific protein, BD1 (BRDT, Homo sapiens, UniProt Q58F21)	thermal stability	–	DSF	25 µM	ΔTm	-0.19 °C
O=C(Nc1cccnn1)N1CCN([C@@H]2CCOc3cc(C(F)(F)F)ccc32)CC1	5-hydroxytryptamine receptor 1B (Htr1b, Rattus norvegicus, UniProt P28564)	cell-free assay	–	–	20 µM	inhibition	9%
